Yeast fitness data for 167 variants are collected here from the RNAGym collection of RNA variant scans (doi:10.1126/science.aae0568).

B1: tRNA (parent)
chain: GUUCCGUUGGCGUAAUGGUAACGCGUCUCCCUCCUAAGGAGAAGACUGCGGGUUCGAGUCCCGUACGGAACG

Fewer inactive variants are shown than the library holds.

Variants of B1 are the subject of this data set. Description: yeast fitness relative to wild type (ratio to wild type); higher = fitter; tRNA-Arg(CCU), competitive growth, 37 C, YPD. In a few lines: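 Genotype frequency changes were the basis for Darwinian fitness relative to wild type. The frequencies came from 100-nucleotide paired-end sequencing of gene amplicons from the start population and each end population of pooled yeast strains with tRNA-Arg(CCU) gene variants at the native locus. Competition ran in YPD at 37°C for 24 hours in six replicates, genotypes needed ≥ 100 starting reads, and estimates < 0.5 were set to 0.5.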
As to C27G C49A G52C C60U, the yeast fitness was at most 0.5. Turning to C27A C61U C66U, the yeast fitness was at most 0.5. Under U26A C33A stands 0.689; under C27U C33A A37U A57G, at most 0.5; under C27G A43G, 0.636. Turning to C27U A37G C55U, the yeast fitness was at most 0.5. Consider C27U C29A A36U A40C G41A A65U, for which the yeast fitness was at most 0.5. The figure for U26A C27U U59C A65G is 0.65; for C27U U32C C55A it is at most 0.5. Consider U26C C31U A43G G63A, for which the yeast fitness stood at 0.611.

On to C27A A37C G52A U59A, for which the yeast fitness was at most 0.5. For C27U C34U U47C U53G A69U, the yeast fitness is at most 0.5. With C27G U54C, the yeast fitness was at most 0.5.

Turning to C27U A65C, the yeast fitness was 1.02. Turning to C27U A65G, the yeast fitness came to 0.975.

For C27G A40C C55G, the yeast fitness was at most 0.5. Regarding C27U U32C C46G, the yeast fitness amounted to 0.765. For C27G A40U, the yeast fitness is 0.682.

For the variant C27G A40G, the yeast fitness amounted to 0.594. Under U28A C30G A36C stands at most 0.5; under C27G U59G G68C, 0.582. On to C27U A45U G52A, for which the yeast fitness came to 0.63.

On to U26C A45G C55A C66U, for which the yeast fitness came to 0.701.

For C27U G41A, the yeast fitness is 0.939. Take C27U C30G: the yeast fitness was found to be 0.624. The figure for U26A C34U C49G is at most 0.5; for C27U G38A U59G U64C A65U it is at most 0.5; for C27A G39A A42C G48C C60U it is at most 0.5. In the case of C27U U53C G63A, the yeast fitness was at most 0.5.

With U26A U35G A37U A70G, the yeast fitness was at most 0.5.

C27G C31G A43C: the yeast fitness was 0.545.

For the variant U26A C30U C31U A37C G48A, the yeast fitness was at most 0.5. For the variant C27G U28A C30G C31U C60A A70C, the yeast fitness was at most 0.5. For C27G U47C A70U, the yeast fitness worked out at 0.545. Turning to C27U G50C A65C, the yeast fitness is at most 0.5. The figure for C27U C55U G67C is 0.572. For the variant C27A C49U C61A, the yeast fitness was at most 0.5. The figure for C27A U28C G67U A70G is at most 0.5; for U26C C46U G51A it is 0.64; for C27U G51C C55A A65C it is at most 0.5. Under C27U G50C stands 0.618; under C27U A43U C55U, 0.592; under U26G A36G, 0.914. Turning to U26A C60U, the yeast fitness was 0.744. As to C27A C31G G44C, the yeast fitness is at most 0.5.

Take U26A U28A C31U G56A C66G: the yeast fitness is at most 0.5.

Take C27G C62U: the yeast fitness was found to be 0.688. Under C27G C30A C34G A45G C62U A69G stands at most 0.5.

For C27A A40G C61G, the yeast fitness is 0.614. C27U A37U A69C: the yeast fitness worked out at 0.608. On to C27A A43C A69C, for which the yeast fitness turned out to be 0.748. Turning to C27A G67A, the yeast fitness stood at 0.807. The figure for C27A G67U is 0.745; for C27A G67C it is 0.786. Under C27U U35G A40C A57C G67U stands 0.612. In the case of C27G A42G C60A, the yeast fitness was at most 0.5. As for C27U G44C G58C, the yeast fitness amounted to 0.655. With U28A C30G U59C, the yeast fitness is at most 0.5. Take C27G C33U: the yeast fitness was 0.592. For the variant U26A C30A C34A G48C A70U, the yeast fitness was at most 0.5. Turning to C27U U28A U32A C34U A36C U47C C55A, the yeast fitness was at most 0.5.

Take C27U A45G U53C: the yeast fitness is 0.544.

For the variant C27A G52C, the yeast fitness was 0.562. Consider C27G U32A U54G, for which the yeast fitness is at most 0.5. For the variant C27G G58C U59C G63A, the yeast fitness is at most 0.5. As to U26A C55U, the yeast fitness was 0.65. For C27A G39C A57U A70U, the yeast fitness was at most 0.5. The figure for C27G A69U is 0.738; for C27U C31A U53A it is at most 0.5. Turning to U26C A36U A45U G52C A57U, the yeast fitness was at most 0.5. Regarding U28A C30U A37C G41C, the yeast fitness is 0.542. As for C27G C49A A70U, the yeast fitness was at most 0.5. With U26C C33G U59C, the yeast fitness is 0.515. For the variant C27G A36U U53A, the yeast fitness is at most 0.5. In the case of U26A C34A, the yeast fitness was determined as 0.592. Regarding U26A C29A C31G A65C, the yeast fitness was 0.566.

For C27U C33U A40C A57G C66U, the yeast fitness was at most 0.5. Consider C27U U47A G68C, for which the yeast fitness is at most 0.5.

As to C27G A36C, the yeast fitness is at most 0.5. Under C27A A43C U54C stands 0.624.

As for C27G C62U A65U, the yeast fitness is 0.554. On to C27A G68C, for which the yeast fitness came out at 0.893. The figure for U26A G48A C49G A70U is at most 0.5. The figure for C27G C30G C31U A42G U54C is at most 0.5; for U26C C46A U47G G50A it is 0.541; for C27A A36G U53A A70G it is at most 0.5. Take U26C U59A: the yeast fitness was found to be 0.882. As to U26C U59C, the yeast fitness amounted to 0.793.

On to C27A G41C A43C G48A C66U, for which the yeast fitness turned out to be 0.546. Take U26G G51C: the yeast fitness was found to be 0.588.

For the variant U26C C61G G63A A69U, the yeast fitness is 0.532. The figure for U26G C49A is 0.703. Under U26G C49G stands 0.851. Under C27A C31U stands 0.941. As to C27U C55A A69C, the yeast fitness amounted to 0.573. The figure for C27A C33G G39A C49G is at most 0.5; for C27U U47C G68A it is 0.672; for C27U A36C A42U C46U C62U G63A it is at most 0.5.

Regarding U26C C61U C62G, the yeast fitness was at most 0.5.

As to U26A C31A A42G C55G A57C, the yeast fitness is at most 0.5.

With C27U G48A A65U, the yeast fitness was found to be 0.714.

As to C27U U28G A40C G51A, the yeast fitness worked out at 0.543.

C27G A36C G44A: the yeast fitness is at most 0.5. As to U26A G68C A69G, the yeast fitness was found to be 0.572. The figure for U26C C30G A45U U53A C62U G68C is at most 0.5. Take U26C A69C: the yeast fitness was determined as 0.885. The figure for U26C C46U C62U is 0.718; for U26A C31U A57G it is 0.742. With U26C C33G A36U A57U, the yeast fitness is at most 0.5.

As for U26C G38C, the yeast fitness turned out to be 0.717.

As to C27A C31G U54C, the yeast fitness turned out to be 0.744. As to C27U C49U A57G, the yeast fitness was determined as 0.703.

Turning to U26C G48C G52C A57C G58A, the yeast fitness is at most 0.5. On to C27G C30G, for which the yeast fitness is at most 0.5. On to U26C G68C, for which the yeast fitness stood at 0.936. Under U28A C31A G44A stands 0.568; under C27U U35C, 0.754; under C27A G39C C55G A70C, at most 0.5. For C27U C46U A57G, the yeast fitness came out at 0.679. The figure for C27A C62G A65U is at most 0.5; for U28A A42U it is 0.812. With U28A A42C, the yeast fitness amounted to 0.797. Regarding C27U G41C U53A C62U, the yeast fitness is at most 0.5. Take C27G A45C G58C: the yeast fitness came to 0.644.

As to C27U A45G U64A, the yeast fitness stood at 0.553. For C27G C31G G68A, the yeast fitness was at most 0.5. Regarding C27G C29G C30U, the yeast fitness is at most 0.5.

Take C27A C66G A70C: the yeast fitness was at most 0.5. Consider U26C A36U, for which the yeast fitness is 0.608. Take U26G U28A A43G C61U G67A: the yeast fitness is 0.599. Regarding U26G G63C C66U, the yeast fitness was at most 0.5. Under U26A C49U G56A stands 0.706; under C27G G44C U47C, at most 0.5. For U26G C27U G56A A65C, the yeast fitness is at most 0.5. The figure for C27U C31A U35C C55G C66U A70C is at most 0.5.

For the variant C27U C55U A70U, the yeast fitness turned out to be 0.504. As to U26C A42G G67U, the yeast fitness is 0.647. Take U26C C33G A45G: the yeast fitness is at most 0.5. U26A C29A A45U G58A: the yeast fitness is at most 0.5. Under C27A C31U C60G stands at most 0.5. In the case of C27A G38C, the yeast fitness was 0.609. Turning to U28A C31U U32A G52A A57U C60U A65G G68A, the yeast fitness is at most 0.5. The figure for C27U U32A is 0.993; for C27U C31G A43C C49G G52C U59A G68A it is at most 0.5.

For the variant U28A C30U A57G, the yeast fitness stood at 0.651. Take C27U G44A: the yeast fitness was 0.887. For C27U A40G G44A C62U, the yeast fitness was at most 0.5. On to C27U A40G G44A C62A, for which the yeast fitness turned out to be 0.51. Under C27G A37C A57C stands at most 0.5; under C27U A40C A57U, 0.606; under U26A G39U A45C, at most 0.5.

Regarding C27A C30G G41C C61G C62U A69U, the yeast fitness stood at 0.557. Consider C27G A42U, for which the yeast fitness was determined as 0.721.

As to C27G C34G A37U, the yeast fitness is at most 0.5. Consider C27U C62G, for which the yeast fitness amounted to 0.669. In the case of U26A U32C U53A, the yeast fitness was at most 0.5. Regarding C27U A57U G58C, the yeast fitness came out at 0.667.

As for C27A G44C, the yeast fitness was 0.782. On to U26G C29A, for which the yeast fitness was found to be 0.578. C27G C29A C61U: the yeast fitness is at most 0.5. For U26A U28C C30G C62A, the yeast fitness was at most 0.5. As for C27U G38C A57G A65C, the yeast fitness is at most 0.5. Take C27U C33U C66U: the yeast fitness came out at 0.536. As to C27U G58A G63A, the yeast fitness worked out at 0.53. As to U28A A37G G51C A57C, the yeast fitness is at most 0.5. C27G A45C C49U G52A U59C: the yeast fitness was 0.6.

Regarding U26C C30G C34U C49U, the yeast fitness is 0.51.
